# Experimental data from publication PMC5598417 (Toxicology Reports, 2014).
# What was measured:
# [1] = test system: MA-10 cells; experiment: Reactive oxygen species assay; format: cell-based, murine; details: for ROS formation compared with vehicle-treated control cells: 100 μM, 48-h exposure
# Procedure, shortened: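 MA-10 cells seeded at 7.5 × 10^4 cells/well in gelatin-coated plates 24 h beforehand, loaded with H2-DCFDA (10 μM, 2 h, 37 °C), then washed twice in warm PBS. Exposure to 0.01–100 μM in serum-free, phenol red-free DMEM/F-12 (≤0.1% DMSO) for up to 48 h. Fluorescence read at 485/530 nm at 0, 1, 24 and 48 h and expressed as % of time-matched control. Positive controls were H2O2 20 mM (1 h) and rotenone 100 μM (24/48 h). Three independent experiments, quadruplicates.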
# [2] = target: T1, androgen receptor (AR) (Homo sapiens, UniProt P10275); format: cell-based; details: BMR25%FLUT/BMR25%FLUT conazole
# T1 sequence (P10275 1-920): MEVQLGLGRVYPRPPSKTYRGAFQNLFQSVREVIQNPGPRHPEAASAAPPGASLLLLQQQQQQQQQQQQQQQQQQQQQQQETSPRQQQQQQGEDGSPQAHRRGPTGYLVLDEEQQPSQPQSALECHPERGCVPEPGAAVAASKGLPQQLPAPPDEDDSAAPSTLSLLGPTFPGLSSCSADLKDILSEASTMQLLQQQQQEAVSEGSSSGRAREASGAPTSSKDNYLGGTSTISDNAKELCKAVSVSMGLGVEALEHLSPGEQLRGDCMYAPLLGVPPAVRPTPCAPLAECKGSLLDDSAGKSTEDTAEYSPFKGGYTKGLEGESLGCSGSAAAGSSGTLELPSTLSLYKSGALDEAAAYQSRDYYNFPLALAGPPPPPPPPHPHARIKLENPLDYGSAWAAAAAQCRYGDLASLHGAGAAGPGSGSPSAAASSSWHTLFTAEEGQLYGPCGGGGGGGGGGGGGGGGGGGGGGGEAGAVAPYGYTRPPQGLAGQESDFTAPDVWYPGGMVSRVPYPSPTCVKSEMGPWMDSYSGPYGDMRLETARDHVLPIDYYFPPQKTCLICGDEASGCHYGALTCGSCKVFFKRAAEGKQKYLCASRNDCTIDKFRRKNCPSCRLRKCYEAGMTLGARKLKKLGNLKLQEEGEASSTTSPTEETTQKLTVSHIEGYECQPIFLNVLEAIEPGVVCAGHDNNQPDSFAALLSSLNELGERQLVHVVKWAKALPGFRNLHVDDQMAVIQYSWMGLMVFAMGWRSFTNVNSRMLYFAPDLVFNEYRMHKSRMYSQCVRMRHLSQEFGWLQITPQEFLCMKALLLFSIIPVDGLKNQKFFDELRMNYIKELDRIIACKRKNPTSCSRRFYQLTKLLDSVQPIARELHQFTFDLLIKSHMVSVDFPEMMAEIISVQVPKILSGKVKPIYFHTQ
# [3] = test system: MA-10 cells; experiment: Basal testosterone secretion by MA-10 Leydig cells; format: cell-based, murine; details: for decrease of basal T secretion compared with vehicle-treated control cells: 10 μM; for decrease of basal T secretion compared with vehicle-treated control cells / T secretion, concentration curves without LH: 48 h; for T secretion by MA-10 cells compared with vehicle-control: basal T secretion, conazole 10 μM; for T secretion, concentration curves without LH: SU10603 0.05-1 μM, FLUS or TEBU 0.3-10 μM, Supplementary Fig. 1
# [4] = test system: MA-10 cells; experiment: Expression of steroidogenic genes in MA-10 cells; format: cell-based, murine; details: 6-h exposure; conazole 10 μM
# [5] = humans; cited from earlier work
# [6] = test system: MA-10 cells; experiment: LH-induced testosterone secretion by MA-10 Leydig cells; format: cell-based, murine; details: read-out: IC50 of T secretion inhibition in combination with LH; LH 10 ng/mL; 48-h exposure
# [7] = test system: MA-10 cells; experiment: Expression of cholesterol biosynthesis genes in MA-10 cells; format: cell-based, murine; details: 6-h exposure; cAMP 100 μM, conazole 10 μM
# [8] = cited from earlier work
SMILES,ROS formation compared with vehicle-treated control cells [1],decrease of basal T secretion compared with vehicle-treated control cells [3],"gene expression of five steroidogenic genes (StAR, Cyp11A1, Cyp17A1, 3β-HSD1, 17β-HSD3) [4]",other results
"CC1(C)CCC(=Cc2ccc(Cl)cc2)C1(O)Cn1cncn1 (centres unmarked) [TRIT, Triticonazole]",did not significantly change,more than 50%,,REP (relative effect potency as compared to flutamide) [2]: 0.25; T secretion by MA-10 cells compared with vehicle-control ([3]; 48-h exposure): 44%
"CCCCC(C#N)(Cn1cncn1)c1ccc(Cl)cc1 (centres unmarked) [MYC, Myclobutanil]",did not significantly change,,,
"CC(C1CC1)C(O)(Cn1cncn1)c1ccc(Cl)cc1 (centres unmarked) [CYPRO, Cyproconazole]",did not significantly change,,did not significantly affect,
"C[Si](Cn1cncn1)(c1ccc(F)cc1)c1ccc(F)cc1 [FLUS, Flusilazole]",1.2 fold,more than 50%,did not significantly affect,"T secretion, concentration curves without LH [3]: concentration-dependently inhibited T secretion"
"OC(Cn1cncn1)(Cn1cncn1)c1ccc(F)cc1F [FLUC, Fluconazole, reference compound]",did not significantly change,,,Tmax [5]: approximately 2 h
"C=C(C)[C@H]1Cc2c(ccc3c2O[C@@H]2COc4cc(OC)c(OC)cc4[C@@H]2C3=O)O1 [rotenone, reference compound]",,,,"ROS production, % of the control ([1]; rotenone 100 μM, 48 h): 158 ± 18%"
"CCCC(Cn1cncn1)c1ccc(Cl)cc1Cl (centres unmarked) [PEN, Penconazole]",did not significantly change,,,
"CCCCC(O)(Cn1cncn1)c1ccc(Cl)cc1Cl (centres unmarked) [HEXA, Hexaconazole]",1.2 fold,more than 50%,,REP (relative effect potency as compared to flutamide) [2]: 0.26; T secretion by MA-10 cells compared with vehicle-control ([3]; 48-h exposure): 36%
"O=C1c2cc(Cl)ccc2CCC1c1cccnc1 (centres unmarked) [SU10603, reference compound]",,,,"IC50 [6]: 0.5 µM; decrease of T secretion compared to vehicle-treated cells ([3]; SU10603 1 μM, 48-h exposure): 82%; T secretion, concentration curves without LH [3]: concentration-dependently inhibited T secretion"
"CC(C)(C)C(=O)C(Oc1ccc(Cl)cc1)n1cncn1 (centres unmarked) [TRIA, Triadimefon]",did not significantly change,,,
"CCCN(CCOc1c(Cl)cc(Cl)cc1Cl)C(=O)n1ccnc1 [PRO, Prochloraz]",1.3 fold,more than 50%,did not significantly affect,gene expression of Cyp51 in comparison with vehicle-treated cells [7]: 1.7 fold; gene expression of HMG-CoA red in comparison with vehicle-treated cells [7]: 1.9 fold; T secretion by MA-10 cells compared with vehicle-control ([3]; 48-h exposure): 23%
"CC(C)(C)C(O)(CCc1ccc(Cl)cc1)Cn1cncn1 (centres unmarked) [TEBU, Tebuconazole]",1.4 fold,more than 50%,did not significantly affect,"gene expression of Por in comparison with vehicle-treated cells [7]: 0.8 fold; T secretion, concentration curves without LH [3]: concentration-dependently inhibited T secretion; elimination half-life in soil [8]: approximately 800 days"
